High-throughput results (PubChem)
The entries come from a sample that favours hits as a whole.
NALP1 yeast inh – NALP1 inflammasome inhibitors in reconstituted yeast, colorimetric, S. cerevisiae, triplicate retest; S. cerevisiae NALP1/ASC/caspase-1 growth, X-gal OD620, 72 h; hit rate 0.61% among 280,000; AID 2071, 2009; inhibition, % at 10 µM; in the data active means inhibition mostly above about 24%, no sharp cut-off; inactive means mostly below about 32%
Calb FLC – C. albicans growth inhibition with fluconazole, primary screen, CaCi-2 strain, Alamar Blue fluorescence. C. albicans CaCi-2 + fluconazole, 48 h. growth inhibition, % (test concentration not listed). hit rate 0.57% among 300,000;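 active means growth inhibition above about 58% in most replicates, limit read from the data, passing the limit was not always enough; inconclusive means exactly half the replicates above a set limit; inactive means most replicates below a set limit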;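 further: all wells also contain fluconazole at 8 µg/ml as a sub-toxic cotreatment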
PolyA inh – polyadenylation inhibitors in yeast reporter cells, primary screen, luminescence, S. cerevisiae. activity score, % at 12 µM. hit rate 0.02% among 300,000. S. cerevisiae SKY197-pL101 polyadenylation reporter, beta-gal luminescence; efflux-impaired pdr1/pdr3 knockout yeast; score 100 = 6 SD above DMSO;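 active means lowest replicate activity score at least 50, where 100 means six control SD above control mean; inconclusive means lowest score under 50 but half or more replicates reach 50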;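 further: yeast exposed to compound for 9 h at 30 °C; higher score means more reporter readthrough which indicates perturbed polyadenylation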
T cruzi repl – inhibitors of intracellular T. cruzi growth, primary screen, luminescence, NIH3T3 host cells; T. cruzi beta-gal in NIH3T3, 90 h; inhibition, % (test concentration not listed); hit rate 1.4% among 300,000; AID 1885, 2009;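 active means mean inhibition across valid replicates above about 55%, limit read from the data; inconclusive means mean below that limit but half or more replicates reach it; inactive means mean below it, under half of replicates reach it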;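 further: signal also drops with host cell toxicity which is not excluded here; higher percent means less beta-gal luminescence so fewer parasites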
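System – NIH/3T3 host cells with β-galactosidase reporter T. cruzi · Doses – single 50 nL compound addition per well in DMSO · Reagent – 5000 T. cruzi trypomastigotes/well · Medium – Low-serum DMEM with 2% FBS · Timing – ≥90 h infection period, 3 h prior cell attachment · Evaluation – parasite load inhibition, % · Technique – GalScreen luminescence, 60 min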
NALP3 yeast inh – NALP3 inflammasome inhibitors in reconstituted yeast, primary screen, luminescence, uHTS; inhibition, % at 10 µM; hit rate 0.39% among 330,000; Yeast reconstituted NLRP3/ASC/caspase-1, beta-gal luminescence, 24 h;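 active means inhibition of 50% or more; inactive means inhibition below 50%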
Lmaj promast – Leishmania major promastigote growth inhibition, primary screen; hit rate 9% among 200,000; Leishmania major promastigotes, resazurin fluorescence viability; AID 1063, 2008; inhibition, % at 10 µM; in the data active means inhibition above about 50%;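 further: promastigotes grown with compound for 44 hours at 28 °C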
Hits are given with their value; n = inactive; u = inconclusive; x = no result given.

SMILES	NALP1 yeast inh	Calb FLC	PolyA inh	T cruzi repl	NALP3 yeast inh	Lmaj promast
CC(=O)c1ccc(N2CCN(C(=O)c3ccc(Cn4c(=S)[nH]c5ccc(N6CCOCC6)cc5c4=O)cc3)CC2)cc1	n	n	n	70	n	98
CCOc1ccc(NC(=S)N2CCN(CCN3C(=O)c4cccc5cccc(c45)C3=O)CC2)cc1	n	n	n	n	n	71
Cc1onc(-c2ccccc2)c1C(=O)NN1CCOCC1	x	x	x	x	n	x
NC(=S)Nc1cccc2[nH]ncc12	n	n	n	n	n	n
Fc1cc(F)c(C2SCCN2C(=S)Nc2cccc(C(F)(F)F)c2)c(F)c1 (configuration not stated)	37.1	n	n	n	n	x
Cc1ccc(C(C)NC(=S)NC2CCCCC2)c(C)c1 (configuration not stated)	n	u	n	n	n	x
CC(C)c1cccc(C(C)C)c1OC(=O)[C@H]1OC(c2ccc(Br)cc2)=C[C@@H]1c1ccc(Br)cc1	x	x	x	x	n	x
CCCNC(=O)CSc1nc2[nH]ncc2c(=O)[nH]1	n	u	n	n	n	n
COc1ccc(Cl)cc1NC(=O)COC(=O)CNC(=O)c1ccc([N+](=O)[O-])c(C)c1	n	n	n	n	n	56.4
O=C(NCCOc1ccccc1F)c1ccccc1SCc1ccc(F)cc1	n	n	n	n	n	54
CSc1n[nH]c(NCc2ccc(C)cc2)n1	n	n	n	n	n	n
Cc1ccnc(NC(=O)Nc2ccc(Br)cc2Cl)c1	n	n	n	n	n	n
COc1ccc(S(=O)(=O)n2ccc(-c3cnc(-c4ccccc4)s3)n2)cc1	n	n	n	n	n	n
COCCNC(=O)c1cn(CCOC)c(=O)c2c1c1ccccc1n2C	n	n	n	n	n	x
COc1ccc(C2=NN(C(=O)CN3CCCCC3)C(c3ccc(C)cc3)C2)cc1 (configuration not stated)	n	n	n	n	n	73
Cc1ccc(OP(=O)(Nc2c(C)n(C)n(-c3ccccc3)c2=O)Oc2ccc(C)cc2)cc1	n	n	n	n	n	69
O=C(N[C@@H](Cc1c[nH]c2ccccc12)C(=O)O)c1ccc(Cl)cc1	n	n	n	n	n	n
Nc1nnc(-c2ccc(Cl)c(Cl)c2)s1	n	u	n	n	n	n
CCOC(=O)C1CCN(C(=O)c2cc(C)n(C(C)(C)C)n2)CC1	x	n	n	n	n	x
CCC(=O)N1CCN(c2ccc(NC(=O)c3cc4ccccc4o3)cc2Cl)CC1	n	n	n	n	n	n
CCS(=O)(=O)N1CCN(Cc2c[nH]c3ccccc23)CC1	n	n	n	n	n	n
COc1ccc(C(=O)N(c2ccc(OC)cc2)S(=O)(=O)c2cccs2)cc1	n	n	n	n	n	77
CCOC(=O)Cc1c(C)nc2c(-c3ccc(Cl)cc3)c[nH]n2c1=O	n	n	n	n	n	n
CCC1=NN2C(=N)/C(=C\c3ccc(OCc4cc(=O)n5nc(CC)sc5n4)c(OC)c3)C(=O)N=C2S1	n	n	n	n	x	n
Cc1noc(C)c1CSCC(=O)Nc1cc(Cl)ccc1N1CCOCC1	n	n	n	n	n	x
SMILES	NALP1 yeast inh	Calb FLC	PolyA inh	T cruzi repl	NALP3 yeast inh	Lmaj promast
Cc1ccc(NC(=S)NCC2CCN(C(C)c3ccccc3)C2)cc1 (configuration not stated)	n	n	n	n	n	78
CCOC(=O)C(C)(C)N(Cc1ccc(Cl)cc1)S(=O)(=O)c1ccc(Cl)c([N+](=O)[O-])c1	n	n	n	n	n	99.2
CC(C)NC(=S)N1CCN(S(=O)(=O)c2cccc(C(F)(F)F)c2)CC1	n	n	n	n	n	95
CCn1c2ccccc2c2cc(NC(=O)CSc3nnc(-c4ccccc4)o3)ccc21	n	n	n	n	n	84.6
COc1cc(CNCCc2ccccc2)ccc1OCC(N)=O	n	n	n	n	n	n
CCN1CCN(c2cc(C)c3cc(NC(=S)N4CC(C)CC(C)C4)ccc3n2)CC1 (configuration not stated)	n	n	n	n	x	99.9
Cc1c(Cl)ccc2c(C(=O)Nc3cc(C(C)(C)C)on3)cc(-c3ccccn3)nc12	n	n	n	61	n	x
C/C(=N\Nc1cc(N2CCOCC2)nc(C)n1)c1ccc(F)cc1	n	n	n	n	n	x
Cn1c(=O)c2c(nc(N/N=C/c3ccc(OC(=O)c4ccco4)cc3)n2Cc2ccc(F)cc2)n(C)c1=O	n	n	n	n	n	n
CCCCn1nc(C(=O)N(C)C2CCCCC2)c2ccccc2c1=O	x	x	x	x	n	x
Cc1cc(OCCNCCO)cc(C)c1Cl	n	n	n	n	n	66
CCOC(=O)N1CCN(C(=S)Nc2cc(OC)c(OC)cc2C(=O)OC)CC1	n	n	n	n	n	n
Cc1cc[n+](CCc2ccccc2)cc1C	n	n	n	n	n	x
O=C1/C(=C/c2cccnc2)CCC/C1=C\c1cccnc1	77.6	x	x	x	x	100.5
CCCN(Cc1ccccc1)C(=S)Nc1ccc(SC(F)F)cc1	n	n	n	n	x	53
FC(F)(F)C(Oc1nc(NC2CCCCC2)nc(N2CCOCC2)n1)C(F)(F)F	n	n	n	n	n	81
COc1ccccc1N1CCN(C(=S)Nc2ccc(S(=O)(=O)N3CCOCC3)cc2)CC1	n	n	n	n	n	71
CCCc1cc(=O)oc2c(C)c(O[C@@H]3O[C@H](CO)[C@@H](O)[C@H](O)[C@H]3O)ccc12	n	n	n	n	n	x
CCc1cccc(N(CC(=O)NC2CCCCC2)C(=O)c2csnn2)c1	n	n	n	n	n	x
O=C(Nc1ccc(-c2ccc3nncn3n2)cc1)c1ccc(Br)o1	n	n	n	n	n	n
CCN(CC)CCN(C(=O)c1ccc2ccccc2c1)c1nc2ccc(OC)cc2s1	n	98.7	n	n	n	x
Cc1ccc(-n2cc(CNCCCn3ccnc3C)c(-c3ccc(F)cc3)n2)cc1	n	n	n	84	n	100
CCCCn1c(=O)[nH]c(=O)c2c1nc(-c1ccc(CC)c([N+](=O)[O-])c1)n2C	n	n	n	n	n	84.1
CSc1cc(-c2ccccc2)n(Cc2c(Cl)cccc2Cl)c(=O)c1C#N	n	n	n	n	n	n
O=S(=O)(c1ccc(F)cc1)c1snnc1-c1ccccc1	n	n	n	n	x	81.1
CC1CN(CCOCCSc2ccccc2)CC(C)O1 (configuration not stated)	n	n	n	n	n	n
CS(=O)(=O)N(CCc1ccccc1)CC(=O)NCc1ccccn1	n	n	n	n	n	n
CCn1c(SCC(=O)Nc2nccs2)nnc1-c1ccc(S(=O)(=O)N2CCCCC2)cc1	n	n	n	n	n	56.0
Cc1ccc2c(C(=O)CN3CCN(C(=O)c4ccco4)CC3)c(C)[nH]c2c1	n	n	n	n	n	x
